Experimental data from ChEMBL document CHEMBL1145494, “Covalent dimer species of beta-defensin Defr1 display potent antimicrobial activity against multidrug-resistant bacterial pathogens” (2007).
≈ marks a conversion by molar mass, not a printed value. Residues, ends and D or L forms follow the SMILES beside them.

How the values were obtained:
Pseudomonas aeruginosa [1] = assay: Antibacterial activity against Pseudomonas aeruginosa PAO1; type: functional
Outline: (§1)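 Bacteria grown to mid-log phase in Iso-Sensitest broth, diluted to 1 × 10^6 to 5 × 10^6 CFU/ml in 10 mM potassium phosphate, pH 7.4, with 1% (vol/vol) Iso-Sensitest broth. Peptide dilutions incubated with 100 μl of cells (1 × 10^5 to 5 × 10^5 CFU) at 37°C for 3 h. 10-fold dilutions plated and CFU counted next day. MBC = concentration giving >99.99% kill of inoculum. Triplicate on three occasions, mean taken.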

Staphylococcus aureus [2] = assay: Antibacterial activity against Staphylococcus aureus ATCC 25923; type: functional
Outline: (§2)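 Mid-log cultures grown in Iso-Sensitest broth, diluted to 1 × 10^6 to 5 × 10^6 CFU/ml in 10 mM potassium phosphate with 1% (vol/vol) Iso-Sensitest broth, pH 7.4. Peptide at various concentrations was incubated with 1 × 10^5 to 5 × 10^5 CFU in 100 μl at 37°C for 3 h. 10-fold dilutions were plated and CFU counted next day. MBC was taken as >99.99% killing of the inoculum, as the mean of triplicates on three independent occasions.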

Enterococcus faecalis = assay: Antibacterial activity against Enterococcus faecalis ATCC 700802; type: functional; outline: as §2
Burkholderia cepacia = assay: Antibacterial activity against Burkholderia cepacia ATCC 25416; type: functional; outline: as §2
Pseudomonas aeruginosa [3] = assay: Antibacterial activity against meropenem and colistin-resistant Pseudomonas aeruginosa C3425; type: functional; outline: as §1
Pseudomonas aeruginosa [4] = assay: Antibacterial activity against tobramycin-resistant Pseudomonas aeruginosa H183; type: functional; outline: as §1
Escherichia coli = assay: Antibacterial activity against Escherichia coli ATCC 25922; type: functional; outline: as §2
Cupriavidus necator = assay: Antibacterial activity against Ralstonia eutropha ATCC 17697; type: functional; outline: as §2
Candida albicans = assay: Antifungal activity against Candida albicans J2922; type: functional
[5] = system: Stenotrophomonas maltophilia; assay: Antibacterial activity against ciprofloxacin and meropenem-resistant Stenotrophomonas maltophilia C3626
Staphylococcus aureus [6] = assay: Antibacterial activity against ciprofloxacin and methicillin-resistant Staphylococcus aureus J2918
[7] = system: Bordetella bronchiseptica; assay: Antibacterial activity against Bordetella bronchiseptica J3083; type: functional; outline: as §2
[8] = system: Stenotrophomonas maltophilia; assay: Antibacterial activity against ciprofloxacin, meropenem and colistin-resistant Stenotrophomonas maltophilia C3625; type: functional; outline: as §1
Ralstonia pickettii = assay: Antibacterial activity against Ralstonia pickettii R4050/C3079; type: functional; outline: as §2
[9] = system: Stenotrophomonas maltophilia; assay: Antibacterial activity against meropenem and tobramycin-resistant Stenotrophomonas maltophilia C3627; type: functional; outline: as §1
Pseudomonas aeruginosa [10] = assay: Antibacterial activity against tobramycin-resistant Pseudomonas aeruginosa C4269; type: functional; outline: as §1
Burkholderia cenocepacia = assay: Antibacterial activity against Burkholderia cenocepacia ATCC BAA-245; type: functional; outline: as §2
Pseudomonas aeruginosa [11] = assay: Antibacterial activity against meropenem and tobramycin-resistant Pseudomonas aeruginosa C3781; type: functional; outline: as §1
Acinetobacter baumannii = assay: Antibacterial activity against Acinetobacter baumannii ATCC 19606; type: functional; outline: as §2
[12] = system: Stenotrophomonas maltophilia; assay: Antibacterial activity against ciprofloxacin, meropenem and tobramycin-resistant Stenotrophomonas maltophilia C1980; type: functional; outline: as §1
Pseudomonas aeruginosa [13] = assay: Antibacterial activity against Pseudomonas aeruginosa in presence of 200 mM NaCl; type: functional
Outline: (§3)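 P. aeruginosa PAO1 (1 × 10^5 CFU in 100 μl) in 10 mM potassium phosphate with 1% (vol/vol) Iso-Sensitest, pH 7.4, containing NaCl (0 to 200 mM). Challenged with peptide in doubling dilutions from 0 to 150 μg/ml at 37°C for 3 h, then plated for CFU. MBC (>99.99% killing) was determined at each NaCl concentration.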

Pseudomonas aeruginosa [14] = assay: Antibacterial activity against Pseudomonas aeruginosa in presence of 150 mM NaCl; type: functional; outline: as §3
Pseudomonas aeruginosa [15] = assay: Antibacterial activity against Pseudomonas aeruginosa in presence of 50 mM NaCl; type: functional; outline: as §3
Pseudomonas aeruginosa [16] = assay: Antibacterial activity against Pseudomonas aeruginosa in presence of 100 mM NaCl; type: functional; outline: as §3

Molecule	MBC (Pseudomonas aeruginosa [1])	MBC (Staphylococcus aureus [2])	MBC (Enterococcus faecalis)	MBC (Burkholderia cepacia)	MBC (Pseudomonas aeruginosa [3])	MBC (Pseudomonas aeruginosa [4])	MBC (Escherichia coli)	MBC (Cupriavidus necator)	MBC (Candida albicans)	MBC [5]	MBC (Staphylococcus aureus [6])	MBC [7]	MBC [8]	MBC (Ralstonia pickettii)	MBC [9]	MBC (Pseudomonas aeruginosa [10])	MBC (Burkholderia cenocepacia)	MBC (Pseudomonas aeruginosa [11])	MBC (Acinetobacter baumannii)	MBC [12]	other results
CC[C@H](C)[C@H](NC(=O)CNC(=O)CNC(=O)[C@H](CC(N)=O)NC(=O)[C@H](CCCNC(=N)N)NC(=O)[C@@H](NC(=O)[C@H](Cc1ccc(O)cc1)NC(=O)[C@@H](NC(=O)[C@@H](NC(=O)[C@@H]1CCCN1C(=O)[C@@H](N)CC(=O)O)C(C)C)[C@@H](C)O)[C@@H](C)CC)C(=O)N[C@@H](CS)C(=O)N[C@@H](CCC(N)=O)C(=O)N[C@@H](Cc1ccc(O)cc1)C(=O)N[C@@H](CCCNC(=N)N)C(=O)N[C@@H](CS)C(=O)N[C@H](C(=O)NCC(=O)N[C@@H](CC(C)C)C(=O)N[C@@H](CCCNC(=N)N)C(=O)N[C@@H](Cc1cnc[nH]1)C(=O)N[C@@H](CCCCN)C(=O)N[C@H](C(=O)NCC(=O)N[C@H](C(=O)N[C@@H](CS)C(=O)NCC(=O)N[C@@H](CO)C(=O)N1CCC[C@H]1C(=O)N[C@@H](Cc1ccccc1)C(=O)N[C@@H](CCCCN)C(=O)N[C@@H](CS)C(=O)N[C@@H](CS)C(=O)N[C@@H](CCCCN)C(=O)O)[C@@H](C)O)[C@@H](C)CC)[C@@H](C)CC (H-DPVTYIRNGGICQYRCIGLRHKIGTCGSPFKCCK-OH)	6 µg/mL (≈ 1.58 µM)	10 µg/mL (≈ 2.64 µM)	6 µg/mL (≈ 1.58 µM)	> 100 µg/mL	6 µg/mL (≈ 1.58 µM)	6 µg/mL (≈ 1.58 µM)	8 µg/mL (≈ 2.11 µM)	3 µg/mL (≈ 0.792 µM)	3 µg/mL (≈ 0.792 µM)	3 µg/mL (≈ 0.792 µM)	6 µg/mL (≈ 1.58 µM)	6 µg/mL (≈ 1.58 µM)	6 µg/mL (≈ 1.58 µM)	3 µg/mL (≈ 0.792 µM)	6 µg/mL (≈ 1.58 µM)	6 µg/mL (≈ 1.58 µM)	> 100 µg/mL	6 µg/mL (≈ 1.58 µM)	3 µg/mL (≈ 0.792 µM)	12.5 µg/mL (≈ 3.3 µM)	
POLYMYXIN B	0.5 µg/mL	256 µg/mL	256 µg/mL	> 512 µg/mL	1 µg/mL	1 µg/mL	0.25 µg/mL	128 µg/mL	> 512 µg/mL			0.12 µg/mL	32 µg/mL	> 512 µg/mL	64 µg/mL	1 µg/mL	> 512 µg/mL	0.5 µg/mL	1 µg/mL	32 µg/mL	
CC[C@H](C)[C@H](NC(=O)CNC(=O)CNC(=O)[C@H](CC(N)=O)NC(=O)[C@H](CCCNC(=N)N)NC(=O)[C@@H](NC(=O)[C@H](CS)NC(=O)[C@@H](NC(=O)[C@@H](NC(=O)[C@@H]1CCCN1C(=O)[C@@H](N)CC(=O)O)C(C)C)[C@@H](C)O)[C@@H](C)CC)C(=O)N[C@@H](CS)C(=O)N[C@@H](CCC(N)=O)C(=O)N[C@@H](Cc1ccc(O)cc1)C(=O)N[C@@H](CCCNC(=N)N)C(=O)N[C@@H](CS)C(=O)N[C@H](C(=O)NCC(=O)N[C@@H](CC(C)C)C(=O)N[C@@H](CCCNC(=N)N)C(=O)N[C@@H](Cc1cnc[nH]1)C(=O)N[C@@H](CCCCN)C(=O)N[C@H](C(=O)NCC(=O)N[C@H](C(=O)N[C@@H](CS)C(=O)NCC(=O)N[C@@H](CO)C(=O)N1CCC[C@H]1C(=O)N[C@@H](Cc1ccccc1)C(=O)N[C@@H](CCCCN)C(=O)N[C@@H](CS)C(=O)N[C@@H](CS)C(=O)N[C@@H](CCCCN)C(=O)O)[C@@H](C)O)[C@@H](C)CC)[C@@H](C)CC (H-DPVTCIRNGGICQYRCIGLRHKIGTCGSPFKCCK-OH)	50 µg/mL (≈ 13.4 µM)	> 100 µg/mL	100 µg/mL (≈ 26.8 µM)	> 100 µg/mL	50 µg/mL (≈ 13.4 µM)	100 µg/mL (≈ 26.8 µM)	> 100 µg/mL	> 100 µg/mL	25 µg/mL (≈ 6.71 µM)	> 100 µg/mL	> 100 µg/mL	> 100 µg/mL	> 100 µg/mL	> 100 µg/mL	> 100 µg/mL	> 100 µg/mL	> 100 µg/mL	100 µg/mL (≈ 26.8 µM)	12.5 µg/mL (≈ 3.35 µM)	> 100 µg/mL	
H-DPVTYIRNGGIAQYRAIGLRHKIGTAGSPFKCAK-OH																					MBC (Pseudomonas aeruginosa [13]): 50 µg/mL; MBC (Pseudomonas aeruginosa [14]): 50 µg/mL; MBC (Pseudomonas aeruginosa [15]): 25 µg/mL; MBC (Pseudomonas aeruginosa [16]): 25 µg/mL
